# ChEMBL document CHEMBL1139946, “1-Aryl-4,6-dihydropyrazolo[4,3-d][1]benzazepin-5(1H)-ones: a new class of antiproliferative agents with selectivity for human leukemia and breast cancer cell lines” (Eur J Med Chem, 2007)
# Key:
# NCI-H460 = test: Antiproliferative activity against human NCI-H460 cells at 100 uM after 48 hrs relative to control; format: functional; settings: NCI-H460, 48 h
# Outline: (§1)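 NCI three-cell-line prescreen (MCF7 breast, NCI-H460 non-small cell lung, SF-268 CNS). Cells inoculated and preincubated in microtiter plates, then exposed to test agent at 10^-4 M for 48 h. Alamar blue end-point read-out. Growth of treated cells expressed as percent of untreated control cells.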
# Homo sapiens [1] = species: Homo sapiens; test: Inhibition of CK2-alpha1 at 10 uM
# [2] = biological target: Proto-oncogene tyrosine-protein kinase Src (Homo sapiens) (UniProt P12931); test: Inhibition of SRC at 10 uM
# [3] = biological target: T1, Ephrin type-B receptor 4 (Homo sapiens) (UniProt P54760); test: Inhibition of EphB4 at 10 uM
# T1 sequence (whole entry): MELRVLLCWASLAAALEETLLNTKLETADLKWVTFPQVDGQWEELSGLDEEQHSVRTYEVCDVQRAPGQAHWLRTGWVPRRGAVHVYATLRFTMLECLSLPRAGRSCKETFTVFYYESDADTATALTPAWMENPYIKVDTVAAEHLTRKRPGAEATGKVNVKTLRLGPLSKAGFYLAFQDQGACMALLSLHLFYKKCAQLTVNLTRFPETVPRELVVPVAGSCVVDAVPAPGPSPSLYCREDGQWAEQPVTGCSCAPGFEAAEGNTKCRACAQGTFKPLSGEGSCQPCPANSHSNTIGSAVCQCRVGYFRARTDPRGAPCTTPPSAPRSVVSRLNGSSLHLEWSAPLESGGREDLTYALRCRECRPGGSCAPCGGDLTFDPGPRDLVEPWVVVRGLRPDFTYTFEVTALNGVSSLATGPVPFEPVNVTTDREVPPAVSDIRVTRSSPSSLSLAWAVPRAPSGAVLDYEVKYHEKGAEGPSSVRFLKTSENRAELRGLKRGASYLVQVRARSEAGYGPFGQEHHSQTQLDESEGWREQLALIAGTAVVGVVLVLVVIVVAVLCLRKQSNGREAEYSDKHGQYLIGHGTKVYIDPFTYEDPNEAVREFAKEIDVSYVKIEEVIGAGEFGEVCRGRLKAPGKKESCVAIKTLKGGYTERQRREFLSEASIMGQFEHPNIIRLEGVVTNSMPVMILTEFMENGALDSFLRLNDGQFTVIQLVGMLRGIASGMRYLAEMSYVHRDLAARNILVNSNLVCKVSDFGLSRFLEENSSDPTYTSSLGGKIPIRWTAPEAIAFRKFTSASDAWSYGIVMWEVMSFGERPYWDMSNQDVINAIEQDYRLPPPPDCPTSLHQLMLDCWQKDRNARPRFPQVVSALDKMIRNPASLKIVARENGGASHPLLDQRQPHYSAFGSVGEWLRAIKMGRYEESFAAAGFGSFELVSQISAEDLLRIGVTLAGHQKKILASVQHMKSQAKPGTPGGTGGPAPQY
# [4] = biological target: Angiopoietin-1 receptor (Homo sapiens) (UniProt Q02763); test: Inhibition of TIE2 at 10 uM
# [5] = biological target: T2, Aurora kinase A (Homo sapiens) (UniProt O14965); test: Inhibition of aurora A at 10 uM
# T2 sequence (whole entry): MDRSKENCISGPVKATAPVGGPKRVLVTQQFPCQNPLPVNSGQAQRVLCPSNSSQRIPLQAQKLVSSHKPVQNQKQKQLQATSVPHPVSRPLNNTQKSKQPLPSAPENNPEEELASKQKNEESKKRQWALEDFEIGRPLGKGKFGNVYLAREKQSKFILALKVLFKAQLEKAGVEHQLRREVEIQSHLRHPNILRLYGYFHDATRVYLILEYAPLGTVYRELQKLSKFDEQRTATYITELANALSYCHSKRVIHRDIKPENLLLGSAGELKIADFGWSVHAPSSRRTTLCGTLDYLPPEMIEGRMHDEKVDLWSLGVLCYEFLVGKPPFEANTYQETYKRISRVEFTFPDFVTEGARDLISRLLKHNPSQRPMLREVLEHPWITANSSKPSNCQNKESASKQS
# MCF7 = test: Antiproliferative activity against human MCF7 cells at 100 uM after 48 hrs relative to control; format: functional; settings: MCF7, 48 h; outline: as §1
# SF-268 = test: Antiproliferative activity against human SF268 cells at 100 uM after 48 hrs relative to control; format: functional; settings: SF-268, 48 h; outline: as §1
# [6] = biological target: RAC-alpha serine/threonine-protein kinase (Homo sapiens) (UniProt P31749); test: Inhibition of AKT1 at 10 uM
# [7] = biological target: Focal adhesion kinase 1 (Homo sapiens) (UniProt Q05397); test: Inhibition of FAK at 10 uM
# [8] = biological target: Insulin-like growth factor 1 receptor (Homo sapiens) (UniProt P08069); test: Inhibition of IGF1R at 10 uM
# [9] = biological target: Vascular endothelial growth factor receptor 2 (Homo sapiens) (UniProt P35968); test: Inhibition of VEGFR2 at 10 uM
# [10] = biological target: Hepatocyte growth factor receptor (Homo sapiens) (UniProt P08581); test: Inhibition of MET at 10 uM
# Homo sapiens [11] = species: Homo sapiens; test: Inhibition of CDK4/cyclinD1 at 10 uM
# [12] = biological target: Platelet-derived growth factor receptor beta (Homo sapiens) (UniProt P09619); test: Inhibition of PDGFRbeta at 10 uM
# [13] = biological target: Vascular endothelial growth factor receptor 3 (Homo sapiens, UniProt P35916); test: Inhibition of VEGFR3 at 10 uM
# [14] = biological target: Receptor-type tyrosine-protein kinase FLT3 (Homo sapiens) (UniProt P36888); test: Inhibition of FLT3 at 10 uM
# [15] = biological target: Serine/threonine-protein kinase PAK 4 (Homo sapiens) (UniProt O96013); test: Inhibition of PAK4 at 10 uM
# [16] = biological target: Serine/threonine-protein kinase PLK1 (Homo sapiens) (UniProt P53350); test: Inhibition of PLK1 at 10 uM
# [17] = biological target: Aurora kinase B (Homo sapiens) (UniProt Q96GD4); test: Inhibition of aurora B at 10 uM
# Sequence of Focal adhesion kinase 1 (Homo sapiens) (Q05397 2-1052 limits assumed): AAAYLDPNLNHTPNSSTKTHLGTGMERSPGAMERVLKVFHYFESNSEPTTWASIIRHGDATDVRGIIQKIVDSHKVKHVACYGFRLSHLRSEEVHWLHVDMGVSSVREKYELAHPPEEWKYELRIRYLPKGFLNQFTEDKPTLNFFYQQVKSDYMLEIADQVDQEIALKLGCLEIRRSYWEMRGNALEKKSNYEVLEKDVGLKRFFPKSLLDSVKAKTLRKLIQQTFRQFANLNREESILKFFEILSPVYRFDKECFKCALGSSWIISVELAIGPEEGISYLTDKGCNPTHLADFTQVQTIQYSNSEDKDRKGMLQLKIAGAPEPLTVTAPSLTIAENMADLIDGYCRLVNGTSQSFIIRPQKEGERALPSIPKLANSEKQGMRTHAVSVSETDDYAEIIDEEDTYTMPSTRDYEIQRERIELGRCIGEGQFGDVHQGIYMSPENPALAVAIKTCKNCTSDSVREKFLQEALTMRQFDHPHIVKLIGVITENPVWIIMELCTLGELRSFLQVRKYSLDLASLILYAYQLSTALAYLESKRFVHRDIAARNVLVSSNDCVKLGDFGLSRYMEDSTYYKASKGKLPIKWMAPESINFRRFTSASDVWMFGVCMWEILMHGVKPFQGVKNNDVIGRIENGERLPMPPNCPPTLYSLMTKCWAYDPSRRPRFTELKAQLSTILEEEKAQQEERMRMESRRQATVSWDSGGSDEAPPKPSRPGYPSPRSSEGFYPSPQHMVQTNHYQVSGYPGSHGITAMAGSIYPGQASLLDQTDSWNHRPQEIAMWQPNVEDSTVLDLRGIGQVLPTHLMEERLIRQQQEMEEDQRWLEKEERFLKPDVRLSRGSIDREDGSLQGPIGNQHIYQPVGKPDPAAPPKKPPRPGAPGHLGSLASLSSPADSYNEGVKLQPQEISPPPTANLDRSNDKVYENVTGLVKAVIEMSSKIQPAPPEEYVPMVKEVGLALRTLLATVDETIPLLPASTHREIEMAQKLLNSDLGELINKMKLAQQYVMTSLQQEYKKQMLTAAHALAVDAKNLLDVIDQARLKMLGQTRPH
# Sequence of Proto-oncogene tyrosine-protein kinase Src (Homo sapiens) (P12931 2-536 limits assumed): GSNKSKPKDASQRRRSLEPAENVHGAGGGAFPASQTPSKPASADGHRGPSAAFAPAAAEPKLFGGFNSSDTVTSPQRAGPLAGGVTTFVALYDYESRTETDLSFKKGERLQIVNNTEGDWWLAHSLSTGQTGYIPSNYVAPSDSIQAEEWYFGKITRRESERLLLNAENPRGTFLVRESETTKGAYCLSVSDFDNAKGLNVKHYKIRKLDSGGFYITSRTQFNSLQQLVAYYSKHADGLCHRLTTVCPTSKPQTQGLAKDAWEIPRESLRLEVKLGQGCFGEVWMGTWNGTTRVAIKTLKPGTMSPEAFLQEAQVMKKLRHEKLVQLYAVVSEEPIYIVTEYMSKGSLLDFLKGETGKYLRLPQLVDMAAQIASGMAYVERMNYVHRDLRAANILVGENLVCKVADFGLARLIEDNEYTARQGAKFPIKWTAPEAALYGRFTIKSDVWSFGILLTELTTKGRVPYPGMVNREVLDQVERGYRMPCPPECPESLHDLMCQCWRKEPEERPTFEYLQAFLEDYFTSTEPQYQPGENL
# Sequence of RAC-alpha serine/threonine-protein kinase (Homo sapiens) (P31749 whole entry): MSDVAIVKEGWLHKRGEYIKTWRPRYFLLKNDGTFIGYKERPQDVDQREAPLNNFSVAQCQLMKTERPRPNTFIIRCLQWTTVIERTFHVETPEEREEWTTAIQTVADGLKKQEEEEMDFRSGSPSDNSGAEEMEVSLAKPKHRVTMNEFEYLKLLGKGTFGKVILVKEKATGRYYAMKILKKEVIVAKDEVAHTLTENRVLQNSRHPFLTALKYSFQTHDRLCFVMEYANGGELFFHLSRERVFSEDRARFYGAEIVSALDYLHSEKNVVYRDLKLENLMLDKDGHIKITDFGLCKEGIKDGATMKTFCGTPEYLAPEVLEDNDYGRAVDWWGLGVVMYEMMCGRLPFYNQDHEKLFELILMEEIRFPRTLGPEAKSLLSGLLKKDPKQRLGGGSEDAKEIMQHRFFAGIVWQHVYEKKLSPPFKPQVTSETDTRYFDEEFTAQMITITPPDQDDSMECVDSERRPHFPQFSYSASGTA
# Sequence of Hepatocyte growth factor receptor (Homo sapiens) (P08581 whole entry): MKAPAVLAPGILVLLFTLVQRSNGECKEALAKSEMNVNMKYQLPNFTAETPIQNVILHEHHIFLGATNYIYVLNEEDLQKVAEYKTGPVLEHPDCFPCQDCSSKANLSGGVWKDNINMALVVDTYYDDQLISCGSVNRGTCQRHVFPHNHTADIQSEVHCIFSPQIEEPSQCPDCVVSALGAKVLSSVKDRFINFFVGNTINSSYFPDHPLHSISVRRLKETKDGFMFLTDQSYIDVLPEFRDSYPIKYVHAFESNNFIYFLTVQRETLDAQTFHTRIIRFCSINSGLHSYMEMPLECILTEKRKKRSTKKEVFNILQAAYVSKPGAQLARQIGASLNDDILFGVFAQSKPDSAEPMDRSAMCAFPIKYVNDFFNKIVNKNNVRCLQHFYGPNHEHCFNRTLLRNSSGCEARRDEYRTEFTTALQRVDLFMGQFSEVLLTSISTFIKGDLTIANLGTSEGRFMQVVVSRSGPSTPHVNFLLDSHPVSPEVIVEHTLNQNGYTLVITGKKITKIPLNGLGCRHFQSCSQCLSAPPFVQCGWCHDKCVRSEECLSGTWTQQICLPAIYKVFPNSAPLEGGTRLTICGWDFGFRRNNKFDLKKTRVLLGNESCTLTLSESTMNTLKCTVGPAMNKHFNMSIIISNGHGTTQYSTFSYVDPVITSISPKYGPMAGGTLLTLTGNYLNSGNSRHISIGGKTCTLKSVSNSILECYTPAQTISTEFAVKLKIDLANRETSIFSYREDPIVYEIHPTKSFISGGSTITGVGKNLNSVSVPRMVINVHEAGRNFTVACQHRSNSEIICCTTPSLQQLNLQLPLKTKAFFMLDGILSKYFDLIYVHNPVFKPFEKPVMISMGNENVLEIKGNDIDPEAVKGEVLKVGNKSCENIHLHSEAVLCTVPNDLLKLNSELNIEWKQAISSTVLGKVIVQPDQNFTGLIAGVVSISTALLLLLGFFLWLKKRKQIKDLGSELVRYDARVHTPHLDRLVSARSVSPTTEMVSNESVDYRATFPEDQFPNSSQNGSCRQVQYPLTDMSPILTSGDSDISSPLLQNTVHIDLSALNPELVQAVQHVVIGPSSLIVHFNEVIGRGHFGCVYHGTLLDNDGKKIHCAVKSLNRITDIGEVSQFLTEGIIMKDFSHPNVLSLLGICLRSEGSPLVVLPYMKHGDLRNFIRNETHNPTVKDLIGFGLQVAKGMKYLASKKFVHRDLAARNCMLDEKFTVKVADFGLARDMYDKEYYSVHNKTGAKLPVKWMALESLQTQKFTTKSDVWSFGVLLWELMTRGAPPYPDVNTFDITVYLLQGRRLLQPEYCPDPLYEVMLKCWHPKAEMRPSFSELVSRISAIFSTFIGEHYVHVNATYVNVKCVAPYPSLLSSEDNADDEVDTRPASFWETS
# Sequence of Insulin-like growth factor 1 receptor (Homo sapiens) (P08069 31-736 limits assumed): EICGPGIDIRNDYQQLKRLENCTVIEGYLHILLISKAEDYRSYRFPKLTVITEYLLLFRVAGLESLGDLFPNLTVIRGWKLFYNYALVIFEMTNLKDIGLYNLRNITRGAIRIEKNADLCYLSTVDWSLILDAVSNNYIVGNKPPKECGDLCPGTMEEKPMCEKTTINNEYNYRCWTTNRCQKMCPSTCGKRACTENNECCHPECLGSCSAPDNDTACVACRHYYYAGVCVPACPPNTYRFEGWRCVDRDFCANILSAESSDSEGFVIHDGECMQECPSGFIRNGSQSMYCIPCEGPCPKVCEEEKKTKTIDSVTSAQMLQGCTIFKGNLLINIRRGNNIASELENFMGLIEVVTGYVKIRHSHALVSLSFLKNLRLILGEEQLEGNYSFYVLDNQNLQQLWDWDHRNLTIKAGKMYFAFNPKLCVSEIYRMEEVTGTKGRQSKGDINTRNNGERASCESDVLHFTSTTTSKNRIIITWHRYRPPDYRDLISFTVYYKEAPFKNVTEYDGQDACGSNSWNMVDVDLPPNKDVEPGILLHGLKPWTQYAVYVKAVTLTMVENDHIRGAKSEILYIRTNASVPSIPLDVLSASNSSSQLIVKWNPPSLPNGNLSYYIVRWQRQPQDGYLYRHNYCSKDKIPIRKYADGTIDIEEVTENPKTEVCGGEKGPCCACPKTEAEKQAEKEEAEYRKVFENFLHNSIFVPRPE
# Sequence of Insulin-like growth factor 1 receptor (Homo sapiens) (P08069 741-1367 limits assumed): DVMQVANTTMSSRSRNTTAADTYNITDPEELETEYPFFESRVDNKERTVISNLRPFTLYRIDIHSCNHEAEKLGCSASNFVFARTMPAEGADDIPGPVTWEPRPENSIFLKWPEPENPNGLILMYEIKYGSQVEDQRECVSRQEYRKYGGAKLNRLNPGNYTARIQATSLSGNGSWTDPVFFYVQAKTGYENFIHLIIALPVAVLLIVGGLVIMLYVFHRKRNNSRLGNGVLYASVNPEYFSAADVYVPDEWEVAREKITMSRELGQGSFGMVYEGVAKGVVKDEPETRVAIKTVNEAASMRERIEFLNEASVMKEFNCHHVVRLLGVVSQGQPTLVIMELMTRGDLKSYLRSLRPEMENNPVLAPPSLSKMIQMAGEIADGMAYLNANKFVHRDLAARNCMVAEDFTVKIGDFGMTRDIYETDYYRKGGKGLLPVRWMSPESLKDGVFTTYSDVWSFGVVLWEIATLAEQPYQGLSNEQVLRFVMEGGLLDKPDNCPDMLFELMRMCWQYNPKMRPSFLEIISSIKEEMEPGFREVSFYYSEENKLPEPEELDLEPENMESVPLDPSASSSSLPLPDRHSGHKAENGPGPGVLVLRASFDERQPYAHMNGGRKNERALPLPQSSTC
inhibition (Homo sapiens [1]),inhibition [2],inhibition [3],inhibition [4],inhibition [5],inhibition [6],inhibition [7],inhibition [8],inhibition [9],inhibition [10],inhibition (Homo sapiens [11]),inhibition [12],inhibition [13],inhibition [14],inhibition [15],inhibition [16],inhibition [17],Structure (SMILES),"growth, % of control at 100 µM (NCI-H460)","growth, % of control at 100 µM (MCF7)","growth, % of control at 100 µM (SF-268)"
< 40%,< 40%,< 40%,< 40%,< 40%,< 40%,< 40%,< 40%,< 40%,< 40%,< 40%,< 40%,< 40%,< 40%,< 40%,< 40%,< 40%,Cc1ccc(-n2ncc3c2-c2ccccc2NC(=O)C3)cc1,29%,57%,95%
< 40%,< 40%,< 40%,< 40%,< 40%,< 40%,< 40%,< 40%,< 40%,< 40%,> 40%,< 40%,< 40%,< 40%,< 40%,< 40%,< 40%,O=C1Cc2cnn(-c3cccc(Cl)c3)c2-c2ccccc2N1,39%,64%,101%
< 40%,< 40%,< 40%,< 40%,< 40%,< 40%,< 40%,< 40%,< 40%,< 40%,< 40%,< 40%,< 40%,< 40%,< 40%,< 40%,< 40%,O=C1Cc2cnn(-c3ccc(Br)cc3)c2-c2ccccc2N1,32%,51%,98%
< 40%,< 40%,< 40%,< 40%,< 40%,< 40%,< 40%,< 40%,< 40%,< 40%,< 40%,< 40%,< 40%,,< 40%,< 40%,< 40%,O=C1Cc2cnn(-c3ccc(Cl)cc3)c2-c2ccccc2N1,41%,54%,80%

# The next lines start with the molecule.
Structure (SMILES),inhibition (Homo sapiens [1]),inhibition [2],inhibition [3],inhibition [4],inhibition [5],inhibition [6],inhibition [7],inhibition [8],inhibition [9],inhibition [10],inhibition (Homo sapiens [11]),inhibition [12],inhibition [13],inhibition [14],inhibition [15],inhibition [16],inhibition [17],"growth, % of control at 100 µM (NCI-H460)","growth, % of control at 100 µM (MCF7)","growth, % of control at 100 µM (SF-268)"
O=C1Cc2cnn(-c3ccc(F)cc3F)c2-c2ccccc2N1,< 40%,< 40%,< 40%,< 40%,< 40%,< 40%,< 40%,< 40%,< 40%,< 40%,< 40%,< 40%,< 40%,< 40%,< 40%,< 40%,< 40%,41%,61%,98%
O=C1Cc2cnn(-c3ccc([N+](=O)[O-])cc3)c2-c2ccccc2N1,< 40%,< 40%,< 40%,< 40%,< 40%,< 40%,< 40%,< 40%,< 40%,< 40%,< 40%,< 40%,< 40%,< 40%,< 40%,< 40%,< 40%,62%,55%,62%
O=C1Cc2cnn(-c3ccccc3)c2-c2ccccc2N1,< 40%,< 40%,< 40%,< 40%,< 40%,< 40%,< 40%,< 40%,< 40%,< 40%,< 40%,< 40%,< 40%,< 40%,< 40%,< 40%,< 40%,33%,55%,90%
Cc1ccccc1-n1ncc2c1-c1ccccc1NC(=O)C2,< 40%,< 40%,< 40%,< 40%,< 40%,< 40%,< 40%,< 40%,< 40%,< 40%,< 40%,< 40%,< 40%,< 40%,< 40%,< 40%,< 40%,49%,64%,98%
CC(C)(C)c1ccc(-n2ncc3c2-c2ccccc2NC(=O)C3)cc1,< 40%,< 40%,< 40%,< 40%,< 40%,< 40%,< 40%,< 40%,< 40%,< 40%,< 40%,< 40%,,< 40%,< 40%,< 40%,< 40%,11%,130%,
O=C1Cc2cnn(-c3ccc(C(F)(F)F)cc3)c2-c2ccccc2N1,< 40%,< 40%,< 40%,< 40%,< 40%,< 40%,< 40%,< 40%,< 40%,< 40%,< 40%,< 40%,< 40%,< 40%,< 40%,< 40%,< 40%,28%,52%,
